Data taken from ChEMBL document CHEMBL1122443, “Synthesis and antitumor evaluation of selected 5,6-disubstituted 1(2)H-indazole-4,7-diones” (1983).
Activity calls are given as the source filed them. The calls are words filed in the database; no cut-off is given here.

What was measured:
Mus musculus [1] = assay: Antitumor activity in CF1 mice bearing Ehrlich ascites carcinoma measured as percentage inhibition at 5 mg/kg; assay type: functional
Outline: (§1)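 Ehrlich ascites model in male CF1 mice (22–25 g): 2 × 10⁶ cells ip on day 0, ip dosing days 1–8, kill on day 9. Percent inhibition = 100 − [(treated volume × treated ascrit)/(control volume × control ascrit)]. Greater than 80% was taken as significant. Vehicle was 0.05% Tween 80, alone or with 5% absolute EtOH. 6-Mercaptopurine was the positive control.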

Mus musculus [2] = assay: Antitumor activity in CF1 mice bearing Ehrlich ascites carcinoma measured as percentage inhibition at 6 mg/kg; assay type: functional; outline: as §1
Mus musculus [3] = assay: Antitumor activity in CF1 mice bearing Ehrlich ascites carcinoma measured as ascites volume at 5 mg/kg; assay type: functional
Outline: (§2)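 Male CF1 mice (22–25 g) received 2 × 10⁶ Ehrlich carcinoma cells ip on day 0. Dosing was ip daily on days 1–8, with sacrifice on day 9. Ascites fluid volume per mouse and ascrit (packed cell volume) were measured for each group. Vehicle was 0.05% Tween 80, or 5% absolute EtOH in 0.05% Tween 80, used for both compound and control. 6-Mercaptopurine was the positive control.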

Mus musculus [4] = assay: Antitumor activity in CF1 mice bearing Ehrlich ascites carcinoma measured as ascites volume at 6 mg/kg; assay type: functional; outline: as §2
Mus musculus [5] = assay: Average days survived for treated / average days survived for control at 0.5 (mg/kg); 10.5/9.2; assay type: functional
Mus musculus [6] = assay: Average days survived for treated / average days survived for control at 1 (mg/kg); 11/9.2; assay type: functional
Mus musculus [7] = assay: Average days survived for treated / average days survived for control at 10 (mg/kg); 12.6/9.2; assay type: functional
Mus musculus [8] = assay: Average days survived for treated / average days survived for control at 15 (mg/kg); 9.2/9.2; assay type: functional
Mus musculus [9] = assay: Average days survived for treated / average days survived for control at 20 (mg/kg); 3.6/9.2; assay type: functional
Mus musculus [10] = assay: Average days survived for treated / average days survived for control at 5 (mg/kg); 10.9/9.2; assay type: functional
Mus musculus [11] = assay: Antitumor activity in CF1 mice bearing Ehrlich ascites carcinoma measured as survivors on day 9 at 5 mg/kg; 5/5; assay type: functional
Mus musculus [12] = assay: Antitumor activity in CF1 mice bearing Ehrlich ascites carcinoma measured as survivors on day 9 at 6 mg/kg; 5/6; assay type: functional
Mus musculus [13] = assay: Antitumor activity in CF1 mice bearing Ehrlich ascites carcinoma measured as percent ascrit packed cell volume at 5 mg/kg; assay type: functional; outline: as §2
Mus musculus [14] = assay: Antitumor activity in CF1 mice bearing Ehrlich ascites carcinoma measured as percent ascrit packed cell volume at 6 mg/kg; assay type: functional; outline: as §2
Mus musculus [15] = assay: Anti tumor activity in mice bearing lymphocytic leukemia P-388 at 0.5 mg/kg; assay type: functional
Outline: (§3)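 Male BDF1 mice (20–23 g) were inoculated ip with 1 × 10⁶ P-388 leukemia cells on day 0. Compound was given ip once daily on days 1–14 in 0.05% Tween 80 vehicle, with a vehicle control group and 5-fluorouracil as positive control. Activity was scored as % T/C, average days survived treated/control, with >125% taken as significant.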

Mus musculus [16] = assay: Anti tumor activity in mice bearing lymphocytic leukemia P-388 at 1 mg/kg; assay type: functional; outline: as §3
Mus musculus [17] = assay: Anti tumor activity in mice bearing lymphocytic leukemia P-388 at 10 mg/kg; assay type: functional
Outline: (§4)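 Male BDF1 mice (20–23 g) inoculated ip with 1 × 10⁶ P-388 lymphocytic leukemia cells on day 0. Test agents were given ip once daily on days 1–14, with 0.05% Tween 80 as vehicle for treated and control groups. Read-out is %T/C, the mean days survived by treated over control. Values above 125% were counted as significant. 5-Fluorouracil was the positive control.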

Mus musculus [18] = assay: Anti tumor activity in mice bearing lymphocytic leukemia P-388 at 12 mg/kg; assay type: functional; outline: as §4
Mus musculus [19] = assay: Anti tumor activity in mice bearing lymphocytic leukemia P-388 at 15 mg/kg; assay type: functional; outline: as §4
Mus musculus [20] = assay: Anti tumor activity in mice bearing lymphocytic leukemia P-388 at 20 mg/kg; assay type: functional; outline: as §4
Mus musculus [21] = assay: Anti tumor activity in mice bearing lymphocytic leukemia P-388 at 5 mg/kg; assay type: functional; outline: as §3
Mus musculus [22] = assay: Average days survived for treated / average days survived for control at 12 (mg/kg); 9/9.2; assay type: functional
Mus musculus [23] = assay: Antitumor activity in CF1 mice bearing Ehrlich ascites carcinoma measured as ascites volume at 0.5 mg/kg; assay type: functional
Outline: (§5)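 Ehrlich ascites cells (2 × 10⁶) were implanted ip in male CF1 mice (22–25 g) on day 0. Dosing was ip on days 1–8 in 0.05% Tween 80 or 5% EtOH/0.05% Tween 80, with vehicle controls. Mice were killed on day 9, and ascites fluid volume per mouse was measured.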

Mus musculus [24] = assay: Antitumor activity in CF1 mice bearing Ehrlich ascites carcinoma measured as percentage inhibition at 0.5 mg/kg; IA= inactive; assay type: functional, organism-based; parameters: dose 0.5 mg/kg
Outline: (§6)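 In the Ehrlich ascites model, male CF1 mice (22–25 g) received 2 × 10⁶ cells ip on day 0 and compound ip on days 1–8, with a vehicle of 0.05% Tween 80 ± 5% EtOH. Ascites volume and ascrit were taken on day 9. % inhibition = 100 − [(vol × ascrit, treated)/(vol × ascrit, control)], with >80% taken as significant.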

Mus musculus [25] = assay: Antitumor activity in CF1 mice bearing Ehrlich ascites carcinoma measured as percentage inhibition at 1 mg/kg; assay type: functional; outline: as §6
Mus musculus [26] = assay: Antitumor activity in CF1 mice bearing Ehrlich ascites carcinoma measured as survivors on day 9 at 1 mg/kg; 6/6; assay type: functional
Mus musculus [27] = assay: Antitumor activity in CF1 mice bearing Ehrlich ascites carcinoma measured as ascites volume at 1 mg/kg; assay type: functional; outline: as §5
Mus musculus [28] = assay: Average days survived for treated / average days survived for control at 1 (mg/kg); 13.3/9.2; assay type: functional
Mus musculus [29] = assay: Average days survived for treated / average days survived for control at 2 (mg/kg); 12.6/9.2; assay type: functional
Mus musculus [30] = assay: Average days survived for treated / average days survived for control at 3 (mg/kg); 10.2/9.2; assay type: functional
Mus musculus [31] = assay: Average days survived for treated / average days survived for control at 5 (mg/kg); 11/9.2; assay type: functional
Mus musculus [32] = assay: Antitumor activity in CF1 mice bearing Ehrlich ascites carcinoma measured as survivors on day 9 at 5 mg/kg; 6/6; assay type: functional
Mus musculus [33] = assay: Antitumor activity in CF1 mice bearing Ehrlich ascites carcinoma measured as percent ascrit packed cell volume at 1 mg/kg; assay type: functional
Outline: (§7)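 CF1 male mice (22–25 g) were inoculated ip with 2 × 10⁶ Ehrlich cells on day 0 and treated ip on days 1–8 in 0.05% Tween 80 or 5% EtOH/0.05% Tween 80 vehicle. On day 9 the mice were sacrificed, and the ascrit (packed cell volume) of the ascites fluid was determined.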

Mus musculus [34] = assay: Antitumor activity in CF1 mice bearing Ehrlich ascites carcinoma measured as percent ascrit packed cell volume at 0.5 mg/kg; assay type: functional; outline: as §7
Mus musculus [35] = assay: Anti tumor activity in mice bearing lymphocytic leukemia P-388 at 2 mg/kg; assay type: functional; outline: as §3
Mus musculus [36] = assay: Anti tumor activity in mice bearing lymphocytic leukemia P-388 at 3 mg/kg; assay type: functional; outline: as §3
Mus musculus [37] = assay: Anti tumor activity in mice bearing lymphocytic leukemia P-388 at 10 mg/kg; Toxic; assay type: functional, organism-based; parameters: dose 10 mg/kg; outline: as §3
Mus musculus [38] = assay: Antitumor activity in CF1 mice bearing Ehrlich ascites carcinoma measured as survivors on day 9 at 0.5 mg/kg; 5/6; assay type: functional
Mus musculus [39] = assay: Antitumor activity in CF1 mice bearing Ehrlich ascites carcinoma measured as percentage inhibition at 10 mg/kg; assay type: functional; outline: as §6
Mus musculus [40] = assay: Antitumor activity in CF1 mice bearing Ehrlich ascites carcinoma measured as survivors on day 9 at 10 mg/kg; 5/6; assay type: functional
Mus musculus [41] = assay: Antitumor activity in CF1 mice bearing Ehrlich ascites carcinoma measured as survivors on day 9 at 12 mg/kg; 0/6; assay type: functional
Mus musculus [42] = assay: Average days survived for treated / average days survived for control at 1 (mg/kg); 10.8/9.2; assay type: functional
Mus musculus [43] = assay: Antitumor activity in CF1 mice bearing Ehrlich ascites carcinoma measured as percent ascrit packed cell volume at 10 mg/kg; assay type: functional; outline: as §7
Mus musculus [44] = assay: Antitumor activity in CF1 mice bearing Ehrlich ascites carcinoma measured as ascites volume at 10 mg/kg; assay type: functional; outline: as §5

O=C1C(Cl)=C(Cl)C(=O)c2[nH]ncc21
inhibition in vivo at 5 mg/kg (Mus musculus [1]): 98.6% | inhibition in vivo at 6 mg/kg (Mus musculus [2]): 85.4% | ascites volume (Mus musculus [3]): 0.48 ml mouse-1 | ascites volume (Mus musculus [4]): 0.6 ml mouse-1 | Average survival (days) (Mus musculus [5]): 10.5 | Average survival (days) (Mus musculus [6]): 11 | Average survival (days) (Mus musculus [7]): 12.6 | Average survival (days) (Mus musculus [8]): 9.2 | Average survival (days) (Mus musculus [9]): 3.6 | Average survival (days) (Mus musculus [10]): 10.9 | Survivors (Mus musculus [11]): 5 | Survivors (Mus musculus [12]): 5 | packed cell volume (Mus musculus [13]): 4.5% | packed cell volume (Mus musculus [14]): 24.1% | T/C (Mus musculus [15]): 114% | T/C (Mus musculus [16]): 120% | T/C (Mus musculus [17]): 137% | T/C (Mus musculus [18]): 98% | T/C (Mus musculus [19]): 104% | T/C (Mus musculus [20]): 39% | T/C (Mus musculus [21]): 118% | Average survival (days) (Mus musculus [22]): 9

O=C1C(N2CC2)=C(Cl)C(=O)c2n[nH]cc21
inhibition in vivo at 5 mg/kg (Mus musculus [1]): 92.5% | ascites volume (Mus musculus [23]): 0.38 ml mouse-1 | inhibition (Mus musculus [24]): inactive | inhibition in vivo at 1 mg/kg (Mus musculus [25]): 95% | Survivors (Mus musculus [26]): 6 | ascites volume (Mus musculus [27]): 0.32 ml mouse-1 | ascites volume (Mus musculus [3]): 0.15 ml mouse-1 | Average survival (days) (Mus musculus [5]): 10.5 | Average survival (days) (Mus musculus [28]): 13.3 | Average survival (days) (Mus musculus [29]): 12.6 | Average survival (days) (Mus musculus [30]): 10.2 | Average survival (days) (Mus musculus [31]): 11 | Survivors (Mus musculus [32]): 6 | packed cell volume (Mus musculus [33]): 5.8% | packed cell volume (Mus musculus [13]): 49.4% | packed cell volume (Mus musculus [34]): 44% | T/C (Mus musculus [15]): 114% | T/C (Mus musculus [16]): 145% | T/C (Mus musculus [35]): 137% | T/C (Mus musculus [36]): 111% | T/C (Mus musculus [21]): 120% | T/C (Mus musculus [37]): Toxic | Survivors (Mus musculus [38]): 5

Cn1cc2c(n1)C(=O)C(Cl)=C(N1CC1)C2=O
inhibition in vivo at 5 mg/kg (Mus musculus [1]): 83.7% | inhibition in vivo at 1 mg/kg (Mus musculus [25]): 72.9% | inhibition in vivo at 10 mg/kg (Mus musculus [39]): 96.3% | Survivors (Mus musculus [26]): 6 | Survivors (Mus musculus [40]): 5 | Survivors (Mus musculus [41]): 0 | ascites volume (Mus musculus [27]): 0.8 ml mouse-1 | ascites volume (Mus musculus [3]): 0.7 ml mouse-1 | Average survival (days) (Mus musculus [42]): 10.8 | Survivors (Mus musculus [11]): 5 | packed cell volume (Mus musculus [33]): 12.7% | packed cell volume (Mus musculus [43]): 8.4% | packed cell volume (Mus musculus [13]): 36.2% | T/C (Mus musculus [16]): 117% | ascites volume (Mus musculus [44]): 0.44 ml mouse-1
